# Source: ChEMBL document CHEMBL1136794, “l-2',3'-Didehydro-2',3'-dideoxy-3'-fluoronucleosides: synthesis, anti-HIV activity, chemical and enzymatic stability, and mechanism of resistance” (J Med Chem, 2003)
# Key:
# [1] = test system: CCRF-CEM; assay: Cytotoxicity determined in (T-lymphoblastoid cell line) CEM cells, expressed as IC50; type: functional, cell-based; conditions: Homo sapiens
# Outline: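 CEM T-lymphoblastoid cells were seeded in log phase at 2.5 × 10³ cells/well with 10-fold serial drug dilutions and incubated 4 days at 37 °C in 5% CO2. Viability was read as MTT reduction: dye added overnight, formazan solubilized 5 h, absorbance at 570 nm.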
# [2] = Cytotoxicity determined in uninfected PHA-stimulated human PBM cells (PBMCs), expressed as IC50; type: functional, cell-based; conditions: PBMC
# Outline: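 Uninfected PHA-stimulated PBM cells from seronegative donors, isolated by single-step Ficoll-Hypaque, were seeded at 5 × 10⁴ cells/well with 10-fold serial drug dilutions. After 5 days at 37 °C in 5% CO2, MTT dye was added overnight, formazan solubilized 5 h, and absorbance read at 570 nm.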
# [3] = test system: Vero; assay: Cytotoxicity determined in (african green monkey kidney) Vero cells, expressed as IC50; type: functional, cell-based; conditions: Chlorocebus sabaeus
# Outline: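 Vero cells were seeded in log phase at 5 × 10³ cells/well with 10-fold serial drug dilutions and incubated 3 days at 37 °C in 5% CO2. Viability was read by MTT: overnight dye incubation, 5 h solubilization, absorbance at 570 nm.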
# [4] = Activity against Lamivudine-resistant virus (HIV-1M184V) in human PBM cells, expressed as EC90; type: functional; conditions: PBMC
# Outline: (§1)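 PHA-stimulated (2-3 days) human PBM cells from seronegative donors, bulk-infected 1 h with molecular clones HIV-1 xxBru or M184V (100 TCID50/1 × 10⁷ cells in flask, or 200 TCID50/6 × 10⁵ cells/well in 24-well plate), then added to 10-fold serial compound dilutions. RPMI-1640 with IL-2 and DEAE-dextran; 5 days, 37 °C, 5% CO₂. Supernatant RT activity read out; EC50/EC90 by median effect method.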
# [5] = Activity against Lamivudine-resistant virus (HIV-1M184V) in human PBM cells, expressed as EC50; type: functional, cell-based; outline: as §1
# [6] = Fold increase ratio of HIV-1M184V to HIV-1XXBRU; type: functional
# Outline: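 PHA-stimulated PBM cells were infected for 1 h with the molecular clones HIV-1 xxBru (wild type) or HIV-1 M184Vpitt, then cultured 5 days with 10-fold serial dilutions. EC50 came from supernatant RT activity by the median effect method, and the ratio was taken as mutant EC50 over wild-type EC50.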
# [7] = Activity against wild-type virus (HIV-1XXBRU) in human PBM cells, expressed as EC50
# [8] = Half life determined at pH 2 buffer solution; type: ADME
# Outline: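 Nucleosides were held in pH 2 buffer and followed by TLC every 10 min for the first 3 h, then up to 6 h, to estimate half-life.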
smiles,measurement,setting,value
Nc1ncnc2c1ncn2[C@H]1CC(F)(F)[C@H](CO)O1,IC50,[1],> 100 µM
same,IC50,[2],> 100 µM
same,IC50,[3],> 100 µM
Nc1nc(O)c2ncn([C@H]3C=C(F)[C@H](CO)O3)c2n1,IC50,[1],> 100 µM
same,IC50,[2],> 100 µM
same,IC50,[3],> 100 µM
OC[C@@H]1O[C@H](n2cnc3c(O)ncnc32)CC1(F)F,IC50,[1],> 100 µM
same,IC50,[2],> 100 µM
same,IC50,[3],> 100 µM
Cc1cn([C@H]2C=C(F)[C@H](CO)O2)c(=O)nc1O,IC50,[1],> 100 µM
same,IC50,[2],> 100 µM
same,IC50,[3],> 100 µM
Nc1nc(O)c2ncn([C@H]3CC(F)(F)[C@H](CO)O3)c2n1,IC50,[1],> 100 µM
same,IC50,[2],> 100 µM
same,IC50,[3],> 100 µM
Cc1cn([C@H]2C[C@H](N=[N+]=[N-])[C@@H](CO)O2)c(=O)[nH]c1=O [ZIDOVUDINE],EC90,[4],0.025 µM
same,EC50,[5],0.003 µM
same,FI,[6],0.3
same,EC50,[7],0.01 µM
Nc1ncnc2c1ncn2[C@@H]1C=C(F)[C@H](CO)O1,IC50,[1],> 100 µM
same,IC50,[2],> 100 µM
same,IC50,[3],> 100 µM
Nc1ccn([C@@H]2CS[C@H](CO)O2)c(=O)n1 [LAMIVUDINE],EC90,[4],> 100 µM
same,EC50,[5],> 100 µM
same,FI,[6],> 2860
same,EC50,[7],0.035 µM
O=c1nc(O)ccn1[C@@H]1C=C(F)[C@H](CO)O1,IC50,[1],30.1 µM
same,IC50,[2],> 100 µM
same,IC50,[3],> 100 µM
Nc1nc(=O)n([C@H]2C=C(F)[C@H](CO)O2)cc1F,IC50,[1],> 100 µM
same,IC50,[2],> 100 µM
same,IC50,[3],> 100 µM
O=c1ccn([C@H]2C=C(F)[C@H](CO)O2)c(=O)[nH]1,IC50,[1],> 100 µM
same,IC50,[2],> 100 µM
same,IC50,[3],> 100 µM
Nc1ccn([C@H]2CC(F)(F)[C@H](CO)O2)c(=O)n1,IC50,[1],> 100 µM
same,IC50,[2],> 100 µM
same,IC50,[3],> 100 µM
Nc1ccn([C@@H]2CC(F)(F)[C@H](CO)O2)c(=O)n1,IC50,[1],> 100 µM
same,IC50,[2],> 100 µM
same,IC50,[3],> 100 µM
OC[C@@H]1O[C@@H](n2cnc3c(O)ncnc32)CC1(F)F,IC50,[1],> 100 µM
same,IC50,[2],> 100 µM
same,IC50,[3],> 100 µM
Cc1cn([C@@H]2CC(F)(F)[C@H](CO)O2)c(=O)nc1O,IC50,[1],> 100 µM
same,IC50,[2],> 100 µM
same,IC50,[3],> 100 µM
Nc1nc(=O)n([C@@H]2C=C(F)[C@H](CO)O2)cc1F,IC50,[1],> 100 µM
same,EC90,[4],67.4 µM
same,IC50,[2],> 100 µM
same,EC50,[5],10.9 µM
same,IC50,[3],> 100 µM
same,FI,[6],1210
same,EC50,[7],0.009 µM
Nc1ccn([C@H]2C=C(F)[C@H](CO)O2)c(=O)n1,IC50,[1],> 100 µM
same,IC50,[2],> 100 µM
same,IC50,[3],> 100 µM
Nc1nc(=O)n([C@@H]2CC(F)(F)[C@H](CO)O2)cc1F,IC50,[1],> 100 µM
same,IC50,[2],> 100 µM
same,IC50,[3],> 100 µM
Nc1nc(O)c2ncn([C@@H]3CC(F)(F)[C@H](CO)O3)c2n1,IC50,[1],> 100 µM
same,IC50,[2],> 100 µM
same,IC50,[3],> 100 µM
OC[C@H]1O[C@@H](n2cnc3c(O)ncnc32)C=C1F,IC50,[1],> 100 µM
same,IC50,[2],> 100 µM
same,IC50,[3],> 100 µM
Nc1nc(O)c2ncn([C@@H]3C=C(F)[C@H](CO)O3)c2n1,IC50,[1],58.4 µM
same,IC50,[2],17.4 µM
same,IC50,[3],36.5 µM
Cc1cn([C@@H]2C=C(F)[C@H](CO)O2)c(=O)nc1O,IC50,[1],> 100 µM
same,IC50,[2],> 100 µM
same,IC50,[3],> 100 µM
Nc1ncnc2c1ncn2[C@H]1C=C(F)[C@H](CO)O1,IC50,[1],> 100 µM
same,IC50,[2],> 100 µM
same,IC50,[3],> 100 µM
Cc1cn([C@H]2CC(F)(F)[C@H](CO)O2)c(=O)[nH]c1=O,IC50,[1],> 100 µM
same,IC50,[2],> 100 µM
same,IC50,[3],> 100 µM
O=c1nc(O)ccn1[C@@H]1CC(F)(F)[C@H](CO)O1,IC50,[1],> 100 µM
same,IC50,[2],> 100 µM
same,IC50,[3],> 100 µM
O=c1nc(O)ccn1[C@H]1CC(F)(F)[C@H](CO)O1,IC50,[1],> 100 µM
same,IC50,[2],> 100 µM
same,IC50,[3],> 100 µM
Nc1ccn([C@@H]2CC[C@H](CO)O2)c(=O)n1,half-life,[8],1 h
same,EC90,[4],28.2 µM
same,EC50,[5],2.9 µM
same,FI,[6],17
same,EC50,[7],0.17 µM
Nc1nc(=O)n([C@H]2CC(F)(F)[C@H](CO)O2)cc1F,IC50,[1],> 100 µM
same,IC50,[2],> 100 µM
same,IC50,[3],> 100 µM
Nc1ncnc2c1ncn2[C@@H]1CC(F)(F)[C@H](CO)O1,IC50,[1],> 100 µM
same,IC50,[2],> 100 µM
same,IC50,[3],> 100 µM
Nc1ccn([C@@H]2C=C(F)[C@H](CO)O2)c(=O)n1,half-life,[8],48 h
same,IC50,[1],> 100 µM
same,EC90,[4],15.7 µM
same,IC50,[2],86.9 µM
same,EC50,[5],2.4 µM
same,IC50,[3],> 100 µM
same,FI,[6],104
same,EC50,[7],0.023 µM
